Columns and labels:
[1] = biological target: T1, Histone-lysine N-methyltransferase EHMT2 (Homo sapiens) (UniProt Q96KQ7); assay: Inhibition of EHMT2 (unknown origin) at 10 uM relative to control
T1 sequence (whole entry): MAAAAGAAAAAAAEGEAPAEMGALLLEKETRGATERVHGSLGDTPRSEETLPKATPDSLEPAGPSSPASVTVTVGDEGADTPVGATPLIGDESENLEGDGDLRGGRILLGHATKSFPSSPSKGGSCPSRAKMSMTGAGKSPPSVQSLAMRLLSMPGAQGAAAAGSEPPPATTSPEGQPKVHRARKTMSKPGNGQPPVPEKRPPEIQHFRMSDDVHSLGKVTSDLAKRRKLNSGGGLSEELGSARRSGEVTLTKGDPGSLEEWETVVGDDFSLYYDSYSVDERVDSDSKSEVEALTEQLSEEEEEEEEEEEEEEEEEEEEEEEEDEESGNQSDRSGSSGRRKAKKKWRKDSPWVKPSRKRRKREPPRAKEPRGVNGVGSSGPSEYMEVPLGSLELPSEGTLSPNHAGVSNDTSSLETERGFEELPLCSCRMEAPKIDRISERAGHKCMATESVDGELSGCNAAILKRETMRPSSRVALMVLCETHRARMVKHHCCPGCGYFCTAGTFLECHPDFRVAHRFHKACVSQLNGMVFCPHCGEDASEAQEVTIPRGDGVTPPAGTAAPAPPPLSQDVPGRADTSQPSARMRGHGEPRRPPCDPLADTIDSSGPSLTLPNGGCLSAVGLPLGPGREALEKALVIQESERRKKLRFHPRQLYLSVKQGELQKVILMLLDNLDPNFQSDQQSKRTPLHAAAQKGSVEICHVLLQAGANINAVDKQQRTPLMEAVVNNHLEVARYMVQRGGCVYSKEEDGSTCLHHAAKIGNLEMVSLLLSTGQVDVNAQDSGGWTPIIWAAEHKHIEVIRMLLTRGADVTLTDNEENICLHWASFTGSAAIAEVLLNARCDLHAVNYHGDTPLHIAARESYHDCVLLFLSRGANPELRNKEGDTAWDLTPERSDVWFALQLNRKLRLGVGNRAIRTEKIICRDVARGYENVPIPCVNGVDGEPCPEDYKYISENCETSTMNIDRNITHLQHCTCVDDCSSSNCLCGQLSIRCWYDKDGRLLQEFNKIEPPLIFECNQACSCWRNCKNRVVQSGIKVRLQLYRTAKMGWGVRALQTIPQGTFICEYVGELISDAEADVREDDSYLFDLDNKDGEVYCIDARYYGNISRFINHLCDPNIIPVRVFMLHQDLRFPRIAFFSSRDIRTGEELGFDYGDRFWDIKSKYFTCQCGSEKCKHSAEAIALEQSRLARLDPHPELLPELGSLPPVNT

[2] = biological target: T2, Histone-lysine N-methyltransferase EZH1 (Homo sapiens) (UniProt Q92800); assay: Inhibition of EZH1 (unknown origin) at 10 uM relative to control
T2 sequence (whole entry): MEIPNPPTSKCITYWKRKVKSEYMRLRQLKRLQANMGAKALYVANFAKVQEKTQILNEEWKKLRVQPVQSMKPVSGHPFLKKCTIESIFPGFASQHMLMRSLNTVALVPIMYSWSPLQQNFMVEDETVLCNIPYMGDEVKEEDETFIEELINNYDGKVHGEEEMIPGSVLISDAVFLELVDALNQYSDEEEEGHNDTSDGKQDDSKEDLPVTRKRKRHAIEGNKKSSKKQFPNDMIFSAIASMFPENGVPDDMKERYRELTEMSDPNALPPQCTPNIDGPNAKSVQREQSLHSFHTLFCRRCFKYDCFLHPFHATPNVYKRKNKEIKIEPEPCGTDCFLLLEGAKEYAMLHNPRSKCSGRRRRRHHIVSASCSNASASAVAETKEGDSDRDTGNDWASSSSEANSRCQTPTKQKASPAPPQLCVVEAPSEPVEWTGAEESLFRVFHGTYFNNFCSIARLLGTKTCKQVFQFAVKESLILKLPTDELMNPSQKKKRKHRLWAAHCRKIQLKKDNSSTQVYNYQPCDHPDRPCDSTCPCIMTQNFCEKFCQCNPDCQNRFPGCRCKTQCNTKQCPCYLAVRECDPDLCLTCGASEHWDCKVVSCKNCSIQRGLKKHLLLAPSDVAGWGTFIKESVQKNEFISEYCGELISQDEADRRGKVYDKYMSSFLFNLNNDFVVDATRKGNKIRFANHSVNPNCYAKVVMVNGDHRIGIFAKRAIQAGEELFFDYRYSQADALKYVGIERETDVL

[3] = biological target: Histone-lysine N-methyltransferase, H3 lysine-36 specific (Homo sapiens) (UniProt Q96L73); assay: Inhibition of NSD1 (unknown origin) at 10 uM relative to control
Histone-lysine N-methyltransferase, H3 lysine-36 specific (Homo sapiens), sequence (Q96L73 whole entry): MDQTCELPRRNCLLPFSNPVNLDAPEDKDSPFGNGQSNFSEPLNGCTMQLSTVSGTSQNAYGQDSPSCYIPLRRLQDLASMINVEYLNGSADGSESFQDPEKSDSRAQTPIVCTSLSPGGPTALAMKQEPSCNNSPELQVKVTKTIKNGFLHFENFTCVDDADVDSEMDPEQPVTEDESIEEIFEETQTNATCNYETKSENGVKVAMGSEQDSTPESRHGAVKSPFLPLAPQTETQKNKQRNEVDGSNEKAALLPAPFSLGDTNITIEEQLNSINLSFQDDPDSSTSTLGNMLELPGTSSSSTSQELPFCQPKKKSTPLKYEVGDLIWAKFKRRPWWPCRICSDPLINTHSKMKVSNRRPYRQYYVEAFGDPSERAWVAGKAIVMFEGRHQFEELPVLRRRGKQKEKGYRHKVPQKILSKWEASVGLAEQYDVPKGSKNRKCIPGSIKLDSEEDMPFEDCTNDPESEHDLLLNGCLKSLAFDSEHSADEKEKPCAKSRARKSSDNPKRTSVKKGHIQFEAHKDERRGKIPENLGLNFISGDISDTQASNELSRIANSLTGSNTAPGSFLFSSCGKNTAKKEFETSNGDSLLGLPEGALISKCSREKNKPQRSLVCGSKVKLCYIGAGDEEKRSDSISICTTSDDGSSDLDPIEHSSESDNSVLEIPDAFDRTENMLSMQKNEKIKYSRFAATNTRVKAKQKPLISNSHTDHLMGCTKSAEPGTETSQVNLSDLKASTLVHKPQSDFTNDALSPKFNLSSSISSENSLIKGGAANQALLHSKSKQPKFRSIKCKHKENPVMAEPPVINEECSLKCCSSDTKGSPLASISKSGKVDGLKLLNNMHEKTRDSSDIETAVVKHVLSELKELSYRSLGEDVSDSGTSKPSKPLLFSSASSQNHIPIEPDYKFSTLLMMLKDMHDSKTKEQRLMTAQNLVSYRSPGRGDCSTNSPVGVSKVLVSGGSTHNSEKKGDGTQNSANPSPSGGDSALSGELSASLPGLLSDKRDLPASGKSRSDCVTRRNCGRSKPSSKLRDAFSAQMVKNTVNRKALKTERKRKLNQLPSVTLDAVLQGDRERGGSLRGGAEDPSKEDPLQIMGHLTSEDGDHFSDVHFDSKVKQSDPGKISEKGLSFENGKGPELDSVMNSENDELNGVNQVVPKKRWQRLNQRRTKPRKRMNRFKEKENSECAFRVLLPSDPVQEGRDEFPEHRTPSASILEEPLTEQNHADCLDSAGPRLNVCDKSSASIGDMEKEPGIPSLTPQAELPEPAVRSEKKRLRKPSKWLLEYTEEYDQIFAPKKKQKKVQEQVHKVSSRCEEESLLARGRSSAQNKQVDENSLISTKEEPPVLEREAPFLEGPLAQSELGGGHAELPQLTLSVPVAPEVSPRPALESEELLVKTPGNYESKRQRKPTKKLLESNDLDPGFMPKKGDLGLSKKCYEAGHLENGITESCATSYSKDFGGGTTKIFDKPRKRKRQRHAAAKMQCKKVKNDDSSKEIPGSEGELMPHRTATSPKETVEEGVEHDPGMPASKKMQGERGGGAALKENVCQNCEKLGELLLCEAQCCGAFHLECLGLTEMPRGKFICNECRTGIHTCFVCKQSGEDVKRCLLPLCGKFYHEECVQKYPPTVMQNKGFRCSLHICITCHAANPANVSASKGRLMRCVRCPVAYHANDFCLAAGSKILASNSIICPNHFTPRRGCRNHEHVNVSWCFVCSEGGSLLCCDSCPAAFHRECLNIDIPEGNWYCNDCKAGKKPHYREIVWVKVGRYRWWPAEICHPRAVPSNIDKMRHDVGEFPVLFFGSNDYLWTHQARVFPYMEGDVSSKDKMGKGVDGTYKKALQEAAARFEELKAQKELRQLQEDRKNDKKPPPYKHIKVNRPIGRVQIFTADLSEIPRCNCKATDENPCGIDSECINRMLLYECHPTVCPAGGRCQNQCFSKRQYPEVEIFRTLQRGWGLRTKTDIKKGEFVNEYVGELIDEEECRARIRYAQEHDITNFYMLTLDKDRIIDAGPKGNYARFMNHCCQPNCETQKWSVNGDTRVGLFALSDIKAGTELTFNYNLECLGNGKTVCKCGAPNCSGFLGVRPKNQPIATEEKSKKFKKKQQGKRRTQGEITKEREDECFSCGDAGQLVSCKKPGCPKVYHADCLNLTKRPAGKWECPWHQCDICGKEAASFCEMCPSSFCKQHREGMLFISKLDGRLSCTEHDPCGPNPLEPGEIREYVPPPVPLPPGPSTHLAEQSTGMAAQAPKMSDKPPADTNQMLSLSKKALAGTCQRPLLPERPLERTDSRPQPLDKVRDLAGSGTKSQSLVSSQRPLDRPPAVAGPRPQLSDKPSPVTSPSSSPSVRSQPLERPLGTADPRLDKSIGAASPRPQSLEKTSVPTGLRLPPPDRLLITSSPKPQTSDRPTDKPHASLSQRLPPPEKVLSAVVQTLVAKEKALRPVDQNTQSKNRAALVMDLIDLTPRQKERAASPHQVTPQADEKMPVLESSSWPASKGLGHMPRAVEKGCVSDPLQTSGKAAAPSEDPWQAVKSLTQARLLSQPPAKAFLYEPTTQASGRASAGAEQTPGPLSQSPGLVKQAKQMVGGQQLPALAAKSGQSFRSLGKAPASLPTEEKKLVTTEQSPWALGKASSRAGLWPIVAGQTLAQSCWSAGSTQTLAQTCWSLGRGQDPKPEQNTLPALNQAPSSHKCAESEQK

[4] = biological target: Histone-lysine N-methyltransferase SETDB1 (Homo sapiens) (UniProt Q15047); assay: Inhibition of SETDB1 (unknown origin) at 10 uM relative to control
[5] = biological target: N-lysine methyltransferase SMYD2 (Homo sapiens, UniProt Q9NRG4); assay: Inhibition of SMYD2 (unknown origin)
N-lysine methyltransferase SMYD2, sequence (Q9NRG4 whole entry): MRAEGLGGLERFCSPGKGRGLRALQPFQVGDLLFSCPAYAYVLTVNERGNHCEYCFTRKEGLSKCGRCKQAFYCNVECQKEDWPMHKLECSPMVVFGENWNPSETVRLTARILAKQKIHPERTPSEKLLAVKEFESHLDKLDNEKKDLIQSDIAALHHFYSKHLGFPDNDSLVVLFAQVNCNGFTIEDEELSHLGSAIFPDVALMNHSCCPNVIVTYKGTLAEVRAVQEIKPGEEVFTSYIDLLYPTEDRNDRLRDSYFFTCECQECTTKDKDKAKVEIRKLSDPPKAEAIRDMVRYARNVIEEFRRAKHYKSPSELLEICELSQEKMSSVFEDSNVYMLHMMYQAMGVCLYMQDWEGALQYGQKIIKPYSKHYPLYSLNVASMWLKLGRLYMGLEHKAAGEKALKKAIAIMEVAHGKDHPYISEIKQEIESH

[6] = Apparent permeability in human Caco2 cells at 10 uM incubated for 120 mins by LC-MS/MS analysis; type: ADME, cell-based; settings: Caco-2
Outline: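 Caco-2 cell monolayers; permeability measured in the apical-to-basolateral direction, with an efflux ratio also determined.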

| Compound | inhibition [1] | inhibition [2] | inhibition [3] | inhibition [4] | IC50 [5] | Papp at 2 h, 10 µM [6] |
| --- | --- | --- | --- | --- | --- | --- |
| O=C1Cc2cc(C(=O)N[C@H]3C[C@H]4CC[C@@H](C3)N4S(=O)(=O)CC3CCN(CCCC(F)(F)F)CC3)c(Cl)cc2N1 | < 30% | < 30% | < 30% | < 30% | > 50 µM | 0.64 ×10⁻⁶ cm/s |
| O=C1Cc2cc(C(=O)N[C@H]3C[C@H]4CC[C@@H](C3)N4S(=O)(=O)N3CCC(NCc4ccccc4)CC3)c(Cl)cc2N1 | < 30% | < 30% | < 30% | < 30% | > 50 µM | 0.34 ×10⁻⁶ cm/s |
